Data: BindingDB's records for doi:10.1016/j.bmcl.2019.05.024 (Harvard Medical School, 2019)
pIC50: −log10 of the molar value.

Assays:
[1] = biological target: Cyclin-dependent kinase 14 (Homo sapiens, UniProt O94921); experiment: Inhibition of FLAG-tagged CDK14 (unknown origin) expressed in human HEK293 cells assessed as blocking of CDK14 pulldown incubated for 4 hrs by biotinylated JNK-IN- based pull down assay
Outline: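 Cells were treated with compound at various doses for 4 h and then lysed. Lysates were incubated with biotinylated JNK-IN-7 and captured on streptavidin-coated beads. CDK14 capture was detected by western blot.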

[2] = biological target: Cyclin-dependent kinase 14/Cyclin-Y (Homo sapiens, UniProt O94921+Q8ND76); experiment: Inhibition of recombinant GST-tagged human full length CDK14/cyclin Y (2 to end residues) preincubated for 30 mins by Lantha screen eu binding assay
Sequence of Cyclin-dependent kinase 14/Cyclin-Y (O94921 whole entry): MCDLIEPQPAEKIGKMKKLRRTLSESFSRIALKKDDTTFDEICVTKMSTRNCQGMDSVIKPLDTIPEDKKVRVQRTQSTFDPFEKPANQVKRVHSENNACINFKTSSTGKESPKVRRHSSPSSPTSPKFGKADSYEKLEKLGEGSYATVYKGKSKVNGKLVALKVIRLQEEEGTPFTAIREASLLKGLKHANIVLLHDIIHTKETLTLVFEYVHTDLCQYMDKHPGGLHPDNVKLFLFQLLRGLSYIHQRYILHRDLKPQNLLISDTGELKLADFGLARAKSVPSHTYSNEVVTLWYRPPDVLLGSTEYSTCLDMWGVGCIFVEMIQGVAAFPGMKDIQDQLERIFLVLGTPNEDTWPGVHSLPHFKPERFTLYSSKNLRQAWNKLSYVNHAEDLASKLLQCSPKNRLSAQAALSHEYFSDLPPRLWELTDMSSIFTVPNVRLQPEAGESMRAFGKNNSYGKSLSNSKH
Sequence of Cyclin-dependent kinase 14/Cyclin-Y (Q8ND76 2-341 limits assumed): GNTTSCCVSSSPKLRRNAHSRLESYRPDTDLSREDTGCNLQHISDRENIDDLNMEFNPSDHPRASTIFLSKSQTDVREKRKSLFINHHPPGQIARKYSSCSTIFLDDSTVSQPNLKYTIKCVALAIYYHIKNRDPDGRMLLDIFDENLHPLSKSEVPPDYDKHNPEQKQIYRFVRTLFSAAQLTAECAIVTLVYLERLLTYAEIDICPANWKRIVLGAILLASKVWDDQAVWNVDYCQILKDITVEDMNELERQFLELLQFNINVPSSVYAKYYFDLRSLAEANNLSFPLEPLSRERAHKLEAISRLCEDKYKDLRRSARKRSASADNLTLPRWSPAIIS
Outline: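 CDK14 binding was measured in a LanthaScreen binding assay. IC50 is the average of three replicates, reported ± standard error.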

Sequence of Cyclin-dependent kinase 14 (O94921 whole entry): as the sequence (O94921 whole entry) above

Row | Structure (SMILES) | pIC50 [1] | pIC50 [2]
1 | C=CC(=O)Nc1cccc(C(=O)N2CCC(NC(=O)c3n[nH]cc3NC(=O)c3c(Cl)cccc3Cl)CC2)c1 | 6.30 | 
2 | CN(C)CC=CC(=O)Nc1cccc(C(=O)Nc2ccc(NC(=O)c3n[nH]cc3NC(=O)c3c(Cl)cccc3Cl)cc2)c1 |  | 7.77
